# According to ChEMBL document CHEMBL4330057, “Second generation of diazachrysenes: Protection of Ebola virus infected mice and mechanism of action” (Eur J Med Chem, 2019):
# Active and inactive are the calls of the source. The calls are words filed in the database; no cut-off is given here.
# How the values were obtained:
# [1] = Myelotoxicity in 6 hrs post fertilized transgenic mpx:GFP zebrafish embryo assessed as reduction in neutrophil occurrence up to 20 uM measured at 72 hrs hrs post fertilization by fluorescence assay; design: species or system Danio rerio
# In short: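 Tg(mpx:GFP) zebrafish embryos with GFP-labelled neutrophils were treated with compound. At 72 hpf, neutrophil fluorescence of the whole embryo and neutrophil occurrence were assessed.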
# [2] = Hepatotoxicity in 6 hrs post fertilized transgenic l-fabp:EGFP zebrafish embryo assessed as change in liver area index up to 40 uM up to 120 hrs post fertilization by fluorescence assay; format: toxicity, Danio rerio; conditions: in vivo
# In short: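 Tg(l-fabp:EGFP) zebrafish embryos exposed from 6 hpf. At 120 hpf, liver area index (liver area/lateral body area) and liver fluorescence assessed by in vivo imaging.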
# Ebolavirus [3] = assay: Antiviral activity against Ebolavirus infected in mouse assessed as protection against viral infection at 10 mg/kg/day relative to control; format: functional
# Ebolavirus [4] = assay: Antiviral activity against Ebolavirus; format: functional, organism-based; conditions: Orthoebolavirus
# Zaire ebolavirus [5] = assay: Antiviral activity against VSV pseudotyped Ebolavirus Mayinga expressing GFP infected in human HeLa cells assessed as inhibition of viral infection up to 50 uM pre-incubated for 2 hrs followed by viral infection and measured after 8 hrs by high content imaging analysis; format: functional, organism-based; conditions: 1976
# In short: (§1)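 HeLa cells pretreated 2 h with compound, then infected with rVSV-EBOV-GP-GFP (8 h) or VSV-GFP (6 h), and stained with Cell Mask Deep Red. Relative inhibition = 1 minus (% GFP-expressing cells normalised to mock). Mean ± SD of three replicates, representative of three independent experiments.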
# [6] = Apparent permeability from basolateral to apical side in MDCK cells; format: ADME, cell-based, Canis lupus familiaris; conditions: dog
# In short: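 Apparent permeability measured in MDCK cell monolayers, apical→basolateral and basolateral→apical directions, three biological replicates.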
# [7] = Stability in plasma (unknown origin) after 1 hr at 37 degC; format: ADME, cell-free; conditions: read-out: Stability
# In short: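 Compound was incubated in plasma for 1 h at 37 °C, and the percent remaining was reported.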
# Cytochrome P450 2C19 = Cytochrome P450 2C19 (Homo sapiens, UniProt P33261); assay: Inhibition of CYP2C19 (unknown origin) using CEC as substrate; format: ADME
# Sequence of Cytochrome P450 2C19 (P33261 whole entry): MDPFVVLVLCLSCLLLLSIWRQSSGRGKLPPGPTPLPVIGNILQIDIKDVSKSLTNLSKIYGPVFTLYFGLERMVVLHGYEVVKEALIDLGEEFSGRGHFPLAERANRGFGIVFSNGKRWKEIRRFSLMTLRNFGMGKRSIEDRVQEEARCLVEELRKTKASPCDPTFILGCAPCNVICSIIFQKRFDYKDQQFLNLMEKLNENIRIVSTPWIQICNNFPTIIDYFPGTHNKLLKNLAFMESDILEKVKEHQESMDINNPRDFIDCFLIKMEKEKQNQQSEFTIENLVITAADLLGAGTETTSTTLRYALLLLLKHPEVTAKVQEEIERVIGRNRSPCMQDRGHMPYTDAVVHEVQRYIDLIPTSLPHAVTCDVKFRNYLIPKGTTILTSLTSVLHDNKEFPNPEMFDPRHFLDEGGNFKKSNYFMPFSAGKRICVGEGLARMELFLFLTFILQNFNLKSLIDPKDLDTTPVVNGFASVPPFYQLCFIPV
# In short: (§2)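 CYP IC50 was taken from the net fluorescent signal after incubation at 37 °C for a set time with active cytochrome P450 enzyme and a fluorescent probe substrate.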
# Zaire ebolavirus [8] = assay: Antiviral activity against Ebolavirus Mayinga infected in ip dosed Balb/c mouse assessed as protection against viral infection administered 2 hrs prior to viral infection daily for 6 days and measured for 14 days; format: functional, organism-based; conditions: 1976
# HeLa [9] = assay: Induction of lysosome suppression in human HeLa cells assessed as vesicular compartment expansion pretreated for 2 hrs by uranyl acetate staining based transmission electron microscopic method; format: functional, subcellular
# In short: (§3)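 HeLa cells mock-treated or treated 2 h with compound, then left uninfected or infected with rVSV-EBOV-GP-GFP for 2 h or 6 h. Processed for transmission electron microscopy to examine vesicular compartments.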
# Cytochrome P450 3A4 [10] = target: T1, Cytochrome P450 3A4 (Homo sapiens, UniProt P08684); assay: Inhibition of CYP3A4 (unknown origin) using 7-benzyloxy-4-trifluoromethylcoumarin as substrate; format: ADME; in short: as §2
# T1 sequence (P08684 whole entry): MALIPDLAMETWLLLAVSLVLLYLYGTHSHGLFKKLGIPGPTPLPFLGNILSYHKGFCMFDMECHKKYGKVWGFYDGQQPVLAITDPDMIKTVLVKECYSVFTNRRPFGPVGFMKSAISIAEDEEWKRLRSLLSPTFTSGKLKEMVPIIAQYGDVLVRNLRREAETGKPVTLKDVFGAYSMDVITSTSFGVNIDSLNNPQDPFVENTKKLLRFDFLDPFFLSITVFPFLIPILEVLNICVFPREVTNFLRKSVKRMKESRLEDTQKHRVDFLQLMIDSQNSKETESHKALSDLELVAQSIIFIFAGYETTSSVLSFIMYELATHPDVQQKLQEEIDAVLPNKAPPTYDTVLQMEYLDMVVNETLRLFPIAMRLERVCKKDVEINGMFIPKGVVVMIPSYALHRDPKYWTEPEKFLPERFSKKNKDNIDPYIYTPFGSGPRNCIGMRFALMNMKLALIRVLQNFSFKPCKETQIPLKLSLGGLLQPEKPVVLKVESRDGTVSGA
# [11] = Drug metabolism in C57Bl/6 mouse assessed as oxygenation metabolite formation at 20 mg/kg/day, ip qd for 7 days measured at 24 hrs post last dose by UHPLC/MS analysis; format: ADME, organism-based; conditions: in vivo
# In short: (§4)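 Serum from two mice dosed 20 mg/kg/day i.p. taken 24 h after the last dose. Compound quantified by UHPLC/MS and screened for M+2, M+16, M-2 and M+32 products or combinations.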
# Cytochrome P450 3A4 [12] = target: T1, Cytochrome P450 3A4; assay: Inhibition of CYP3A4 (unknown origin) using dibenzylfluorescein as substrate; format: ADME; in short: as §2
# Zaire ebolavirus [13] = assay: Antiviral activity against VSV pseudotyped Ebolavirus Mayinga expressing GFP infected in human HeLa cells assessed as inhibition of viral infection at 2 uM pre-incubated for 2 hrs followed by viral infection and measured after 8 hrs by cell mask deep red staining based assay; format: functional, organism-based; conditions: 1976; in short: as §1
# Zaire ebolavirus [14] = assay: Antiviral activity against Ebolavirus Mayinga infected in Balb/c mouse assessed as protection against viral infection at 1 to 5 mg/kg, ip administered 2 hrs prior to viral infection daily for 6 days and measured for 14 days relative to control; format: functional, 1976
# [15] = Half life in mouse liver microsomes; format: ADME, Microsome
# In short: (§5)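 Substrate depletion with mouse or human liver microsomes, 1 h at 37 °C. Clearance (μL/min/mg) and half-life derived.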
# Cytochrome P450 2D6 = Cytochrome P450 2D6 (Homo sapiens, UniProt P10635); assay: Inhibition of CYP2D6 (unknown origin) using 3-(2-(N, N-Diethyl-N-methylamino)ethyl)-7-Methoxy-4-Methylcoumarin as substrate; format: ADME; conditions: read-out: INH; in short: as §2
# Sequence of Cytochrome P450 2D6 (P10635 whole entry): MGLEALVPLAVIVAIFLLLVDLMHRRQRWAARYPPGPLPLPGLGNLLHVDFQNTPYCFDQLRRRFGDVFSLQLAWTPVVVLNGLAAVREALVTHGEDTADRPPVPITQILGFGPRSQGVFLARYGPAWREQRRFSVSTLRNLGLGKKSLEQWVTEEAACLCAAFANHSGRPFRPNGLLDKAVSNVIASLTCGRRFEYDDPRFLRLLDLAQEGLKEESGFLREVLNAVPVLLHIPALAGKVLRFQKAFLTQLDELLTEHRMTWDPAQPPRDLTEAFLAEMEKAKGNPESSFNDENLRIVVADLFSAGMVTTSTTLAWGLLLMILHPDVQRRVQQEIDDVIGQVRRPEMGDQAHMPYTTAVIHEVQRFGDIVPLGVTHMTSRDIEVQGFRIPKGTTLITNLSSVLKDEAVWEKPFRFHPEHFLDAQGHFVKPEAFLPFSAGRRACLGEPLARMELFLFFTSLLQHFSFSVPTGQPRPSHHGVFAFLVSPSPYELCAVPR
# [16] = tested on: Vesicular stomatitis virus; assay: Antiviral activity against VSV expressing GFP infected in human HeLa cells assessed as inhibition of viral infection at 2 uM pre-incubated for 2 hrs followed by viral infection and measured after 6 hrs by cell mask deep red staining based assay; format: functional, organism-based; in short: as §1
# [17] = Drug metabolism in C57Bl/6 mouse assessed as bis-oxygenation metabolite formation at 20 mg/kg/day, ip qd for 7 days measured at 24 hrs post last dose by UHPLC/MS analysis; format: ADME, organism-based; conditions: in vivo; in short: as §4
# [18] = Clearance in mouse liver microsomes after 1 hr; format: ADME, Microsome; conditions: read-out: CLH; in short: as §5
# [19] = Solubility of the compound in deionized water; format: physicochemical
# [20] = Clearance in human liver microsomes after 1 hr; format: ADME, Microsome; conditions: read-out: CLH; in short: as §5
# [21] = Drug metabolism in C57Bl/6 mouse assessed as dehydrogenation metabolite formation at 20 mg/kg/day, ip qd for 7 days measured at 24 hrs post last dose by UHPLC/MS analysis; format: ADME, organism-based; conditions: in vivo; in short: as §4
# HeLa [22] = assay: Induction of lysosome suppression in human HeLa cells assessed as vesicular compartment expansion pretreated for 2 hrs followed by VSV pseudotyped EBOV-GP-GFP infection for 2 to 6 hrs by uranyl acetate staining based transmission electron microscopic method; format: functional, subcellular; in short: as §3
# [23] = Drug metabolism in C57Bl/6 mouse assessed as reduction metabolite formation at 20 mg/kg/day, ip qd for 7 days measured at 24 hrs post last dose by UHPLC/MS analysis; format: ADME, organism-based; conditions: in vivo; in short: as §4
# [24] = Drug uptake in C57Bl/6 mouse serum at 20 mg/kg/day, ip qd for 7 days measured at 24 hrs post last dose by UHPLC/MS analysis; format: ADME, organism-based; conditions: read-out: Drug uptake; in short: as §4
structure (smiles),measurement,setting,value
Cl.Cl.Cl.Cl.c1cc(NCCN2CCOCC2)c2ccc3c(ccc4c(NCCN5CCOCC5)ccnc43)c2n1,Activity,[1],Non-Toxic
same,Activity,[2],Non-Toxic
same,Activity,Ebolavirus [3],90%
same,EC50,Ebolavirus [4],0.7 µM
Cl.Cl.Cl.Cl.c1cc(NCCCCN2CCOCC2)c2ccc3c(ccc4c(NCCN5CCOCC5)ccnc43)c2n1,Activity,Zaire ebolavirus [5],Active
same,Papp B→A,[6],43.2 to 67.3 ×10⁻⁶ cm/s
same,remaining at 1 h,[7],60%
same,INH,Cytochrome P450 2C19,> 10 µM
same,Activity,Zaire ebolavirus [8],Dose-dependent effect
same,Activity,HeLa [9],Active
same,INH,Cytochrome P450 3A4 [10],> 10 µM
same,Drug metabolism,[11],Metabolite_Notdetected
same,INH,Cytochrome P450 3A4 [12],> 10 µM
same,Activity,Zaire ebolavirus [13],Active
same,Activity,Zaire ebolavirus [14],50%
same,half-life,[15],1.03 h
same,IC50,Cytochrome P450 2D6,> 10 µM
same,Activity,[16],inactive
same,Drug metabolism,[17],Metabolite_Notdetected
same,microsomal CLint,[18],22.3 µL/min/mg
same,solubility,[19],≥ 25 mg/mL
same,microsomal CLint,[20],32.9 µL/min/mg
same,Drug metabolism,[21],Metabolite_Notdetected
same,Activity,HeLa [22],Active
same,Drug metabolism,[23],Metabolite_Notdetected
same,concentration at 24 h,[24],350 to 1200 nM
